Sampled rows, rich in hits. Any-hit rate of the full collection: about 1.4%.
ABCB6 inh MLPCN: blocks the human ABCB6 transporter; 0.19% of 360,000 active; K562-ABCB6 porphyrin accumulation, flow cytometry, 1 h; hits give low values; Q9NP58; fluorescence ratio to DMSO, % at 10 µM;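 active means fluorescence ratio to DMSO below 75%, the collection mean minus 3 SD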;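 further: signal is porphyrin accumulated inside mitochondria; lower ratio means ABCB6 inhibition with less porphyrin fluorescence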
TNAP inh noacc: inhibitors of human TNAP without phosphate acceptor | purified TNAP, CDP-star luminescence, 30 min | inhibition, % at 20 µM | 0.26% of 200,000 active | AID 1012;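 active means tissue-nonspecific alkaline phosphatase inhibition above about 50% at 20 µM in the single-dose screen, limit read from the data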
CHT inh: inhibitors of human choline transporter CHT; AID 488975; CHT-expressing cells, membrane potential dye, choline response; hits give low values; B-score at 10 µM; 0.86% of 310,000 active;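 active means B-score over 3 SD under the library average, and starting fluorescence ratio not unusually high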;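 further: choline stimulus applied at its EC90 after an EC20 pre-addition; B-score computed on integrated fluorescence ratio after choline addition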
Target sequence (Q9GZV3 whole entry, looked up): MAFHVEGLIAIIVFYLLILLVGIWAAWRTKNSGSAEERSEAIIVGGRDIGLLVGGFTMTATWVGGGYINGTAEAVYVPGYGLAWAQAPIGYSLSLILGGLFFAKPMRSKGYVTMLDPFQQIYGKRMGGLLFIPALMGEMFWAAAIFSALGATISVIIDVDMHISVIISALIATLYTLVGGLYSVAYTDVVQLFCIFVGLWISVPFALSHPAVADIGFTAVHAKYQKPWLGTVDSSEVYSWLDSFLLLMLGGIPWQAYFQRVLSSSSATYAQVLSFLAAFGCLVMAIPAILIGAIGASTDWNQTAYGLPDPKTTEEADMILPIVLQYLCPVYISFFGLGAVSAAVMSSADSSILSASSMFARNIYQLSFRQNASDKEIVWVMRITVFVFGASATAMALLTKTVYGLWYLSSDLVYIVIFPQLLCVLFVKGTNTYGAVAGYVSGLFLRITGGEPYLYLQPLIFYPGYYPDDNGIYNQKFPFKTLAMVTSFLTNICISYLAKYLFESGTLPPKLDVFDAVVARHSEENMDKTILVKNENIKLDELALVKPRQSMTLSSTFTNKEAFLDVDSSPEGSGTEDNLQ
CHT allo act: allosteric activators of human choline transporter CHT. CHT-expressing cells, membrane potential dye, choline EC20; hits give high values; LV-AA mutant CHT in HEK293 cells. B-score at 10 µM. 0.49% of 310,000 active;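 active means initial fluorescence not abnormally high and integrated response B-score, plate-corrected, over 3 SD above library mean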
TNAP act hi DEA: increases human TNAP activity under high phosphate acceptor concentration | P05186 | purified TNAP, CDP-star luminescence, 1 M DEA, 30 min; hits give high values; 0 = EDTA background, 1 = DMSO-only activity | activation factor at 20 µM | 200,000 tested, under 10 active | AID 1136;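 active means activation factor at least 2 at 20 µM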
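Control set: EDTA negative control, DMSO positive control / Assay system: human TNAP / Quantity: TNAP 1/800 final / Evaluation: TNAP activation factor scaled between EDTA and DMSO control wells / Measured by: luminescent substrate turnover signal / Compound dosing: one dose, 20 µM / Times: 30 min enzyme reaction at room temperature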
TNAP inh hi DEA: blocks human TNAP under high phosphate acceptor concentration | P05186 | purified TNAP, CDP-star luminescence, 1 M DEA | inhibition, % at 20 µM | 0.03% of 200,000 active | AID 1135;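 active means over 50% inhibition of tissue-nonspecific alkaline phosphatase at 20 µM in the single-dose screen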
CHT block conf: human CHT inhibition, confirmatory screen | shares compounds with CHT inh | CHT-expressing cells, choline membrane potential dye; LV-to-AA substituted CHT, HEK293 cells | CHT activity remaining % of control (hits give low values), % at 10 µM | 70% of 2,400 active | AID 493221;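 active means choline transporter activity left, mean of duplicates at 10 µM, below buffer-only control mean minus 3 SD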;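 further: depolarization triggered by choline at its EC90 following an EC20 pre-addition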
HEK293 MPD ctr: CHT inhibitor counter-screen hit in parental HEK293 cells. shares compounds with CHT inh. 4% of 2,400 active. membrane potential ratio readout (active if shifted either direction beyond buffer ±3SD; no single direction) at 10 µM. membrane potential dye, choline response; active = decrease or increase beyond buffer ±3SD;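 further: parental cells lack the transporter so any hit is non-specific; ratio is peak minus trough fluorescence over baseline after EC90 choline challenge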
A number is an active result; 0 = inactive; - = no result shown.

SMILES	ABCB6 inh MLPCN	TNAP inh noacc	CHT inh	CHT allo act	TNAP act hi DEA	TNAP inh hi DEA	CHT block conf	HEK293 MPD ctr
Cc1cc(SCC(=O)c2ccc(O)c(O)c2)n2nc(C)c(-c3ccccc3)c2n1	0	-	0	0	-	-	-	-
COc1ccccc1S(=O)(=O)Nc1cccc(-c2nnc3n2CCCCC3)c1	0	0	0	0	0	0	-	-
Cc1cc(NS(=O)(=O)c2ccc(NC(=O)COc3c(C)cc(Br)cc3C)cc2)no1	0	-	-6	0	-	-	34%	0
CCOC(=O)C(Cc1ccccc1)NC(=O)CCCC(=O)c1ccccc1 (configuration not stated)	0	-	-5.9	0	-	-	45%	0
CCCn1c(=O)c(C(=O)NCc2ccccn2)c(O)c2ccccc21	0	0	-5.7	0	0	0	0	0
COc1cc(C(=O)OCC2CC(c3ccccc3)=NO2)cc(OC)c1OC (configuration not stated)	0	0	0	0	0	0	0	0
COC1CC(N)C2OC(c3ccccc3)OCC2O1 (configuration not stated)	0	-	-	-	-	-	-	-
Cn1c(=O)n(CC(=O)N2CCN(c3nnc(-c4ccccc4)c4ccccc34)CC2)c2ccccc21	0	0	-5.8	0	0	0	0	0
CCC(C(=O)Nc1cccc(C(=O)O)c1)c1ccccc1 (configuration not stated)	0	0	0	0	0	0	-	-
COc1ccccc1CC(Cc1nc2ccccc2[nH]1)c1nc2ccccc2[nH]1 (configuration not stated)	0	0	-8.6	0	0	0	36%	0
Cc1ccc(C(=O)NCC(=O)OCC(=O)Nc2ccccc2C#N)s1	0	0	-13	0	0	0	65%	0
COc1ccc(NC(=O)c2ccco2)cc1NC(=O)c1ccccc1[N+](=O)[O-]	0	-	0	0	-	-	-	-
COc1ccc(N(C)S(=O)(=O)c2cccc(C(=O)NC3CCC(C)CC3)c2)cc1 (configuration not stated)	0	0	-6.3	0	0	0	65%	0
COc1ccc(NC(=O)c2ccccc2[N+](=O)[O-])cc1	0	0	0	0	0	0	-	-
O=C(C1=C(O)C(=O)N(CCCn2ccnc2)C1c1cccc(Br)c1)c1ccco1 (configuration not stated)	0	-	0	0	-	-	-	-
CCOc1ccc(N=C(/C(C(=O)C(=O)N2CCOCC2)=C(\O)c2ccccc2)c2ccccc2)cc1	0	0	0	0	0	0	-	-
Cc1ccccc1C(=O)c1cccn1CC(=O)NC(C)c1ccccc1 (configuration not stated)	0	-	-6.8	0	-	-	35%	0
Nn1c(SCC(=O)N2CCOCC2)nnc1-c1ccc(Cl)cc1Cl	0	0	0	0	0	0	-	-
CCC(C)(C)NC(=O)C(c1ccccc1F)N(Cc1ccco1)C(=O)c1csnn1 (configuration not stated)	0	0	-5	0	0	0	0	0
C=CCn1c(O)c(N=O)c2ccccc21	0	-	0	0	-	-	-	-
CCOC(=O)c1ccc(NC(=O)c2nc(SC)ncc2Cl)cc1	0	-	0	0	-	-	-	-
CCOC(=O)c1[nH]c(C=O)c(C(=O)OCC)c1C	0	0	-5.24	0	0	0	68.7%	0
CCOC(=O)N1CCC(Nc2ncnc3c2cnn3-c2ccc(C)cc2C)CC1	0	0	-6.9	0	0	0	0	0
O=C(NNC(=S)NC(=O)c1cccs1)c1ccc(O)cc1	0	-	0	0	-	-	-	-
Cc1oc(-c2ccc(Cl)cc2)nc1CN1CCCC(C(=O)NC2CC2)C1 (configuration not stated)	0	-	0	0	-	-	-	-
SMILES	ABCB6 inh MLPCN	TNAP inh noacc	CHT inh	CHT allo act	TNAP act hi DEA	TNAP inh hi DEA	CHT block conf	HEK293 MPD ctr
O=C(COC(=O)c1cccc(F)c1)Nc1ccc2c(c1)OCCO2	0	-	-	-	-	-	-	-
COc1ccc(C(=O)C2CCCN(C(=O)C3=CCCC3)C2)c(C)c1 (configuration not stated)	0	0	-5	0	0	0	35%	0
CC(C)(C)n1ncc2c(=O)n(CC(=O)c3ccccc3)cnc21	0	0	0	0	0	0	-	-
CCN(CC)c1ncnc2c1[nH]c1ccccc12	0	0	-6.6	0	0	0	52%	0
CCCCn1c(Oc2ccc(C(=O)OC)cc2)nc2c1c(=O)n(C)c(=O)n2C	0	0	-6.82	0	0	0	0	0
CC1CC(C)CN(C(=O)CSc2nc(N)cc(=O)[nH]2)C1 (configuration not stated)	0	0	0	0	0	0	-	-
S=c1[nH]c2cc(Cl)ccc2s1	0	0	-5	0	0	0	54%	0
COc1cc2c(cc1OC)-c1cc(NC3CCCCCCC3)nc(=O)n1CC2	-	0	-7.59	0	0	0	26.6%	0
Nc1nc(Nc2ccccc2)sc1C(=O)c1ccccc1	0	-	0	0	-	-	-	-
NC(=S)N/N=C1/CCSc2ccc3ccccc3c21	0	0	-5.6	0	0	0	68%	0
Cc1c(NC(=O)COc2cccc(Br)c2)c(=O)n(-c2ccccc2)n1C	0	-	0	0	-	-	-	-
CN(C)CCNC(=O)C(=O)NCC(c1ccc2c(c1)OCO2)N1CCN(c2ccc(F)cc2)CC1 (configuration not stated)	0	-	-5.5	0	-	-	45.0%	0
CCCCn1c(N)c(N(CC(C)C)C(=O)c2cc3ccccc3cc2OC)c(=O)[nH]c1=O	0	-	-	-	-	-	-	-
CC(C)(C)[C@H]1CCC(=O)N([C@H](CN=[N+]=[N-])Cc2ccccc2)CC1	0	-	-5.1	0	-	-	0	0
CC(=O)OCC1OC(n2c(-c3ccc(Cl)cc3)ccc(C#N)c2=S)C(OC(C)=O)C(OC(C)=O)C1OC(C)=O (configuration not stated)	0	-	-	-	-	-	-	-
O=c1cc(CN(Cc2ccccc2)Cc2ccccc2)c2c(ccc3ccccc32)o1	0	-	-	-	-	-	-	-
O=C(N/N=C/c1cn[nH]c1-c1ccc(Cl)cc1)c1ccc([N+](=O)[O-])cc1	0	0	-5.1	0	0	0	60%	0
O=C(N/N=C\c1cccs1)c1ccccc1-n1cccc1	0	0	-5.3	0	0	0	0	0
CCOc1ccc(S(=O)(=O)N2CCC(C(=O)NCc3ccncc3)CC2)cc1C	0	-	0	0	-	-	-	-
COc1ccc(C)cc1CN(C)c1ccc(S(=O)(=O)N2CCN(C)CC2)cn1	0	-	-	-	-	-	-	-

Screens: PubChem, several laboratories
